Measured values published in ChEMBL document CHEMBL4673272, “Discovery of cyclic sulfonamide derivatives as potent inhibitors of SARS-CoV-2” (Bioorg Med Chem Lett, 2021).

How the values were obtained:
[1] = Selectivity index, ratio of CC50 for African green monkey Vero cells infected with SARS-CoV-2 betaCoV/KOR/KCDC03/2020 to IC50 for SARS-CoV-2 betaCoV/KOR/KCDC03/2020
[2] = Cytotoxicity against African green monkey Vero cells infected with SARS-CoV-2 betaCoV/KOR/KCDC03/2020 assessed as reduction in cell viability measured after 72 hrs by CellTiter-Glo Luminescent Cell Viability Assay; type: cell-based; details: chlorocebus sabaeus
[3] = tested on: SARS-CoV-2; assay: Antiviral activity against SARS-CoV-2 betaCoV/KOR/KCDC03/2020 infected in African green monkey Vero cells assessed as inhibition of virus-induced cytopathic effect measured after 24 hrs by immunofluorescence assay; type: functional, organism-based; details: Severe acute respiratory syndrome coronavirus 2, betaCoV/KOR/KCDC03/2020, Vero
[4] = Cmax in rat at 5 mg/kg, iv or 10 mg/kg, po; type: ADME, organism-based; design: dose 10 mg/kg; details: in vivo
Outline: (§1)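 Rats, n = 3, were dosed at 5 mg/kg IV and 10 mg/kg PO. Cmax, T1/2, clearance and oral bioavailability (F) were derived from these two dosing routes.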

[5] = Metabolic stability in monkey microsomes assessed as parent compound remaining incubated for 30 mins; type: ADME, Macaca mulatta, Microsome; details: rhesus monkey, read-out: Stabilty
[6] = tested on: CHO-K1; assay: Cytotoxicity against CHO-K1 cells; type: cell-based, Cricetulus griseus; details: chinese hamster
Outline: (§2)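 Cell-line panel used for cytotoxicity: Vero, African green monkey kidney; HFL-1, human embryonic lung; L929 (NCTC clone 929), mouse fibroblast; NIH 3T3, mouse embryonic fibroblast; CHO-K1, Chinese hamster ovary. Values given in μM.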

[7] = Metabolic stability in human microsomes assessed as parent compound remaining incubated for 30 mins; type: ADME, Microsome; details: read-out: Stabilty
[8] = Oral bioavailability in rat at 10 mg/kg; type: ADME, organism-based; details: in vivo; outline: as §1
[9] = tested on: HFL1; assay: Cytotoxicity against human HFL-1 cells; type: cell-based; outline: as §2
[10] = Half life in rat at 5 mg/kg, iv or 10 mg/kg, po; type: ADME, organism-based; details: in vivo; outline: as §1
[11] = biological target: hERG (KCNH2) (Homo sapiens, UniProt Q12809); assay: Inhibition of human ERG at 10 uM relative to control
[12] = Clearance in rat at 5 mg/kg, iv or 10 mg/kg, po; type: ADME, organism-based; details: in vivo; outline: as §1
[13] = tested on: Vero; assay: Cytotoxicity against African green monkey Vero cells; type: cell-based; details: chlorocebus sabaeus; outline: as §2
[14] = tested on: L929; assay: Cytotoxicity against mouse L929 cells; type: cell-based; outline: as §2
[15] = tested on: NIH3T3; assay: Cytotoxicity against mouse NIH/3T3 cells; type: cell-based; outline: as §2

Sequence of hERG (KCNH2) (Q12809 whole entry): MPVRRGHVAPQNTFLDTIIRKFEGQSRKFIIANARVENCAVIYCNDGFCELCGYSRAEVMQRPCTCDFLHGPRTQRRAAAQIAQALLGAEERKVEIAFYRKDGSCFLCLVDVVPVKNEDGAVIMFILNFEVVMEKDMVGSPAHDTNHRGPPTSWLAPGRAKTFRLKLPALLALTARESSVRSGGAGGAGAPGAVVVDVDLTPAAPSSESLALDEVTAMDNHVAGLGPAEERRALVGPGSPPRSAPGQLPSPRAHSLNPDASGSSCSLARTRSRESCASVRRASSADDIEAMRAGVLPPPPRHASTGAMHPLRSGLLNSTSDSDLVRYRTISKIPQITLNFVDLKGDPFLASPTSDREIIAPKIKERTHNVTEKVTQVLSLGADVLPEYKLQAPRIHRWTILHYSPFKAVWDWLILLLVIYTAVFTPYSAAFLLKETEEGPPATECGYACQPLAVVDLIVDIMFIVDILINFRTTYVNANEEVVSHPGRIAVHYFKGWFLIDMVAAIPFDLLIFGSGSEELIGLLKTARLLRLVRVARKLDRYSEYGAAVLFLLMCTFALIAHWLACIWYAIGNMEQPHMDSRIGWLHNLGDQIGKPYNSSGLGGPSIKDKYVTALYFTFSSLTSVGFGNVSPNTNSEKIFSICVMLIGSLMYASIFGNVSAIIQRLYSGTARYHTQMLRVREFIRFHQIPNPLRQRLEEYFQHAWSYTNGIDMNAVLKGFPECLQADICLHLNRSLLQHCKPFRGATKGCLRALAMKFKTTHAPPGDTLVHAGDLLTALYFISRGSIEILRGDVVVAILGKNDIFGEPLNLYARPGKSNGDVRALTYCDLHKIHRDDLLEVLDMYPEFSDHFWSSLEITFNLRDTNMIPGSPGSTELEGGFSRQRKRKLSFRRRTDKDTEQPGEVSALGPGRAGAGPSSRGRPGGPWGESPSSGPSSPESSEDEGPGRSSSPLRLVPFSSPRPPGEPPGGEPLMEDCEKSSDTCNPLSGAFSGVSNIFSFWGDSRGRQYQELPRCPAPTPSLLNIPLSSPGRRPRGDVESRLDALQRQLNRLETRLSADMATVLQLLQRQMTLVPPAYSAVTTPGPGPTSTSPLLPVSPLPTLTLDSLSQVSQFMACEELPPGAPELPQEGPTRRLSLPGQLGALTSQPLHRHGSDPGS

SMILES | Ratio CC50/IC50 [1] | CC50 at 72 h [2] [µM] | IC50 [3] [µM] | also measured
CCNC(=O)CN1C(C(=O)c2ccccc2)=C(O)c2ccccc2S1(=O)=O | 1 | > 25 | > 25 | –
O=C(CN1C(C(=O)c2ccccc2)=C(O)c2ccccc2S1(=O)=O)Nc1cccc(OC(F)(F)F)c1 | 2.1 | > 25 | 11.5 | –
O=C(CN1C(C(=O)c2ccccc2)=C(O)c2ccccc2S1(=O)=O)NC1CCCCC1 | 1 | > 25 | > 25 | –
COc1ccc(C(=O)C2=C(O)c3ccccc3S(=O)(=O)N2CC(=O)Nc2ccc(C(F)(F)F)cc2)cc1 | 2.5 | > 25 | 8.6 | –
O=C(CN1C(C(=O)c2ccc(F)c(Cl)c2)=C(O)c2ccccc2S1(=O)=O)Nc1cccc(OC(F)(F)F)c1 | 2.8 | > 25 | 9.2 | –
O=C(O)/C=C/N1C(C(=O)c2ccc(F)c(Cl)c2)=C(O)c2ccccc2S1(=O)=O | 1 | > 25 | > 25 | –
N#Cc1ccc(C(=O)C2=C(O)c3ccccc3S(=O)(=O)N2CC(=O)Nc2cccc(OC(F)(F)F)c2)cc1 | 1.6 | > 25 | 14.3 | –
CC(C)C(=O)C1=C(O)c2ccccc2S(=O)(=O)N1CC(=O)Nc1ccc(C(F)(F)F)cc1 | 3 | > 25 | 7.3 | –
COc1ccc(C(=O)C2=C(O)c3ccccc3S(=O)(=O)N2CC(=O)Nc2cccc(OC(F)(F)F)c2)cc1 | 2 | > 25 | 11.6 | –
O=C(CN1C(C(=O)c2ccc(F)c(Cl)c2)=C(O)c2ccc(F)cc2S1(=O)=O)Nc1ccc(C(F)(F)F)cc1 | 30.7 | > 25 | 0.88 | Cmax [4]: 14330 ng/mL; remaining at 0.5 h [5]: 61%; Activity [6]: 10.6 µM; remaining at 0.5 h [7]: 93%; F [8]: 77%; Activity [9]: 44.2 µM; t1/2 [10]: 18.5 h; inhibition at 10 µM [11]: < 1%; CL [12]: 0.67 mL/min/kg; Activity [13]: 42.1 µM; Activity [14]: 31.4 µM; Activity [15]: 68 µM
O=C(C1=C(O)c2ccccc2S(=O)(=O)N1Cc1ccccc1)c1ccccc1 | 1 | > 25 | > 25 | –
CNc1ccc2c(c1)S(=O)(=O)N(CC(=O)Nc1ccc(C(F)(F)F)cc1)C(C(=O)c1ccc(F)c(Cl)c1)=C2O | 1.3 | > 25 | 13.8 | –
O=C(CN1C(C(=O)c2ccc(Cl)cc2)=C(O)c2ccccc2S1(=O)=O)Nc1cccc(OC(F)(F)F)c1 | 2.9 | > 25 | 8.5 | –
O=C(CN1C(C(=O)c2ccc(F)cc2)=C(O)c2ccccc2S1(=O)=O)Nc1ccccc1Cl | 1 | > 25 | > 25 | –
O=C(CN1C(C(=O)c2ccc(F)cc2)=C(O)c2ccccc2S1(=O)=O)Nc1ccc(C(F)(F)F)cc1 | 4.7 | > 25 | 5.3 | –
CC(C)C(=O)C1=C(O)c2ccccc2S(=O)(=O)N1CC(=O)Nc1cccc(OC(F)(F)F)c1 | 1.9 | > 25 | 10.8 | –
CN1CCN(c2ccc3c(c2)S(=O)(=O)N(CC(=O)Nc2ccc(C(F)(F)F)cc2)C(C(=O)c2ccc(F)c(Cl)c2)=C3O)CC1 | 1.6 | > 25 | 14 | –
N#Cc1cccc(C(=O)C2=C(O)c3ccccc3S(=O)(=O)N2CC(=O)c2ccc(F)c(Cl)c2)c1 | 1 | > 25 | > 25 | –

SMILES | Ratio CC50/IC50 [1] | CC50 at 72 h [2] [µM] | IC50 [3] [µM] | also measured
O=C(/C=C/N1C(C(=O)c2ccc(F)c(Cl)c2)=C(O)c2ccccc2S1(=O)=O)Nc1cccc(OC(F)(F)F)c1 | 3.6 | > 25 | 6.6 | –
CCC(CC)COC(=O)[C@H](C)N[P@](=O)(OC[C@H]1O[C@@](C#N)(c2ccc3c(N)ncnn23)[C@H](O)[C@@H]1O)Oc1ccccc1 [REMDESIVIR] | 3.6 | > 25 | 7.01 | –
O=C(CN1C(C(=O)c2cccc(F)c2)=C(O)c2ccccc2S1(=O)=O)Nc1ccc(C(F)(F)F)cc1 | 3.2 | > 25 | 7 | –
O=C(CN1C(C(=O)c2cccc(Cl)c2)=C(O)c2ccccc2S1(=O)=O)Nc1cccc(OC(F)(F)F)c1 | 2.1 | > 25 | 11.9 | –
O=C(CN1C(C(=O)c2ccc(F)c(Cl)c2)=C(O)c2ccc(F)cc2S1(=O)=O)Nc1cccc(OC(F)(F)F)c1 | 8.9 | > 25 | 3.1 | –
O=C(CN1C(C(=O)c2cccc(Cl)c2)=C(O)c2ccccc2S1(=O)=O)Nc1ccc(C(F)(F)F)cc1 | 5.8 | > 25 | 4.1 | –
O=C(CN1C(C(=O)c2ccc(F)cc2)=C(O)c2ccccc2S1(=O)=O)Nc1ccccc1 | 1 | > 25 | > 25 | –
O=C(CN1C(C(=O)c2ccc(Cl)cc2)=C(O)c2ccccc2S1(=O)=O)Nc1ccc(C(F)(F)F)cc1 | 6 | > 25 | 4 | –
N#Cc1ccc(C(=O)C2=C(O)c3ccccc3S(=O)(=O)N2CC(=O)c2ccc(F)c(Cl)c2)cc1 | 1 | > 25 | > 25 | –
O=C(CN1C(C(=O)c2ccc(F)c(Cl)c2)=C(O)c2ccc(F)cc2S1(=O)=O)Nc1cccc(Cl)c1 | 12.1 | > 25 | 2.2 | –
N#Cc1ccc(C(=O)C2=C(O)c3ccccc3S(=O)(=O)N2CC(=O)Nc2ccc(C(F)(F)F)cc2)cc1 | 1.4 | > 25 | 9.3 | –
CCN(CC)CCCC(C)Nc1ccnc2cc(Cl)ccc12 (centres undefined) [CHLOROQUINE] | 3.1 | > 25 | 8 | –
O=C(CN1C(C(=O)c2cccc(F)c2)=C(O)c2ccccc2S1(=O)=O)Nc1cccc(OC(F)(F)F)c1 | 2.3 | > 25 | 10.1 | –
O=C(CN1C(C(=O)c2ccc(F)cc2)=C(O)c2ccccc2S1(=O)=O)Nc1cccc(OC(F)(F)F)c1 | 2.7 | > 25 | 8.9 | –
N#Cc1cccc(C(=O)C2=C(O)c3ccccc3S(=O)(=O)N2CC(=O)Nc2ccc(C(F)(F)F)cc2)c1 | 1.5 | > 25 | 10.7 | –
N#Cc1cccc(C(=O)C2=C(O)c3ccccc3S(=O)(=O)N2CC(=O)Nc2cccc(OC(F)(F)F)c2)c1 | 1.6 | > 25 | 14.3 | –
O=C(CN1C(C(=O)c2ccc(F)c(Cl)c2)=C(O)c2ccccc2S1(=O)=O)Nc1ccc(C(F)(F)F)cc1 | 11.1 | > 25 | 2.5 | –
O=C(CN1C(C(=O)c2ccc(F)cc2)=C(O)c2ccccc2S1(=O)=O)Nc1cccc(F)c1 | – | > 25 | 15.3 | –
